# FN deposition inh: fibronectin deposition inhibition; hit rate 0.086% among 350,000; AH1F fibroblasts, Alexa488-fibronectin deposition fluorescence, overnight; inhibition, % at 12.6 µM;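 active = mean inhibition across replicates of 30% or more, regardless of how many single replicates reach that level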;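 note: positive control wells lacked labelled fibronectin entirely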
#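 Material: AH1F fibroblasts assembling fluorescent fibronectin matrix; amount: 10000 AH1F cells/well; medium: DMEM, 2% serum; reagent: Alexa488-fibronectin, 24 nM final in well; dosing: single compound dose, delivered by pin transfer; incubation: 1 h adhesion, overnight exposure; detection: fluorescence after three HBSS washes, excitation 485 nm, emission 525 nm; measure: fibronectin deposition inhibition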
# CaV13 ICDI inh: Primary screen for inhibitors of IQ motif and Ca2+-dependent inactivation inhibitor domain binding in CACNA1D, Förster resonance energy transfer in living cells, …. hit rate 0.098% among 340,000. inhibition, % at 12.3 µM. HEK cells, CFP/YFP FRET ICDI-IQ, plate reader, 10 min; percent FRET-ratio fall versus neutral wells;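 active = mean replicate inhibition of at least 30% and at least 1% of replicates passing that level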;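 note: 0% = median of the neutral control wells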
# Efflux pump inh: inhibitors of Candida antifungal efflux pumps expressed in yeast; S. cerevisiae Candida pump triplex, Nile Red efflux; inhibition, % at 10 µM; hit rate 0.44% among 330,000; AID 485275;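 active = plate passing quality check with inhibition over a set limit, or well fluorescence over plate mean plus 4 SD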;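 note: Nile Red retained in pooled yeast measured as flow cytometry median fluorescence; 0% = buffer negative control and 100% = Enniatin B positive control; higher means more Nile Red kept so more efflux inhibition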
# SR-BI uptake up: activators of SR-BI mediated HDL lipid uptake; CHO ldlA[mSR-BI] cells, DiI-HDL uptake fluorescence, 3 h; 100 = double the neutral-control signal; activation, % at 12.5 µM; hit rate 0.096% among 320,000;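 active = mean replicate activation of at least 60% and every replicate at or above 60%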;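 note: 0% = median plate neutral-control signal and 100% = twice that signal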
#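 Material – SR-BI-overexpressing, LDLR-lacking CHO cells · Medium – BSA-supplemented, HEPES-buffered Ham's F12, pH 7.4 · Doses – single concentration · Times – compound with DiI-HDL co-incubation, 3 h at 37 °C · Measured by – bottom-read fluorescence, 550/595 nm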
# SR-BI HDL uptake: mouse SR-BI HDL lipid transfer inhibition; inhibition, % at 12.5 µM; hit rate 0.96% among 320,000; ldlA[mSR-BI] CHO cells, DiI-HDL uptake fluorescence, 3 h;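 active = mean replicate inhibition of at least 70% and a set share of replicates each scoring 70 or more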;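 note: 0% = median of neutral control wells and 100% = median of positive control wells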
# Target sequence (Q61009 whole entry, looked up): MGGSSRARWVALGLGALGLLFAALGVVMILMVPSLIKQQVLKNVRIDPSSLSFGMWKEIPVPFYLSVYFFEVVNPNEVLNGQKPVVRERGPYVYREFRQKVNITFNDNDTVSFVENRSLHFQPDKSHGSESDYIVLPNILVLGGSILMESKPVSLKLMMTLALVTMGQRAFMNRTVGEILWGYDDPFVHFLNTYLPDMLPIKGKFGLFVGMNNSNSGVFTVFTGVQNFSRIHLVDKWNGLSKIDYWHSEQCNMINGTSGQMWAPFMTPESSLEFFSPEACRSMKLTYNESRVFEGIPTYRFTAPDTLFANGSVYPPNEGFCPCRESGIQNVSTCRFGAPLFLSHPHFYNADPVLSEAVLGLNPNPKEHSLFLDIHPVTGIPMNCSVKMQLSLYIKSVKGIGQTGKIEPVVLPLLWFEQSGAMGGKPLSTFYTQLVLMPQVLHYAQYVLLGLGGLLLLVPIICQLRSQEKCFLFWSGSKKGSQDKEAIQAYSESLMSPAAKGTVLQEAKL
# Yeast cmpd fluor: counter-screen for efflux pump inhibitors: compound fluorescence | S. cerevisiae AD/pABC3, flow cytometry | fluorescence ratio to DMSO, % at 10 µM | hit rate 4% among 1,700 | shares compounds with Efflux pump inh | AID 588517;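 active = fluorescence ratio to DMSO above its plate's cutoff, the plate mean ratio plus 5 SD, cut at about 210% in these data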;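 note: unstained yeast with no Nile Red so the signal is compound autofluorescence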
# Mdr1 pump inh: blocks the Candida albicans Mdr1 efflux pump in yeast; shares compounds with Efflux pump inh; S. cerevisiae AD/CaMDR1, Nile Red efflux, flow cytometry; inhibition, % at 10 µM; hit rate 1% among 1,700; in the data active = inhibition above about 26%;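 note: 0% = DMSO vehicle and 100% = reference inhibitor; higher means more Nile Red retained so more efflux inhibition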
# Cdr2 pump inh: inhibitors of Candida albicans Cdr2 efflux pump; shares compounds with Efflux pump inh; S. cerevisiae AD/CaCDR2, Nile Red retention, flow cytometry; Nile Red retention ratio vs DMSO, % at 10 µM; hit rate 4% among 1,700; AID 588520; in the data active = Nile Red retention ratio vs DMSO above about 190%;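 note: higher ratio means more blocking of Cdr2 efflux of the dye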
# CaCdr1 efflux inh: blocks the Candida albicans Cdr1 efflux pump in yeast; shares compounds with Efflux pump inh; S. cerevisiae AD/CaCDR1, Nile Red efflux, flow cytometry; inhibition, % at 10 µM; hit rate 1% among 1,700;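 active = inhibition above the screen-wide mean plus twice its standard deviation, cut at about 32% in these data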
# An asterisk follows results filed as active; nt = not tested or not shown; + = active, no number. Shown are actives, neighbours in structure and some others; about 1.2% of the full set was active somewhere.
SMILES,FN deposition inh,CaV13 ICDI inh,Efflux pump inh,SR-BI uptake up,SR-BI HDL uptake,others
C[n+]1c2ccccc2nc2ccc(NCCO)cc21,-5,-5,1.8*,22,-22,
OCCNc1c2c(nc3ccccc13)CCCC2,nt,0,0,0,0,
C[C@H](CO)N1C[C@H](C)[C@@H](CN(C)C(=O)Oc2ccccc2)OCc2ccccc2-c2c(n(C)c3ccccc23)C1=O,4,nt,nt,nt,nt,
O=C(Nc1c(F)cc(F)cc1F)c1cccn(Cc2ccccc2)c1=O,-3,-4,0.8*,-10,10,Yeast cmpd fluor=102;Mdr1 pump inh=0;Cdr2 pump inh=100;CaCdr1 efflux inh=0
Cc1cccc(NP(=O)(Oc2ccccc2)Oc2ccccc2)c1C,1,-2,0,-76,76*,
O=P(Nc1ccccc1)(Oc1ccccc1)Oc1ccccc1,6,-5,0,-3,3,
N=C1c2ccccc2CN1NC(=O)c1ccc(Cl)cc1,nt,-7,0,23,-23,
C=C(C=O)C[C@@H]1C[C@H](O)C2OC3C[C@]4(C)OC5/C=C\CC6OC7C(CC=CCC6OC5CCCC4OC3CC2O1)OC1CC2OC3CC(=O)OC3C[C@@H](C)C[C@@]2(C)OC1C[C@@H]7C (some centres undefined),nt,nt,50*,nt,nt,
CC(C)NC(=O)N1C[C@@H]2C(c3ccccc3)[C@H](C1)N2CC1CC1 (some centres undefined),4,nt,nt,nt,nt,
CN1C[C@@H]2N[C@H](C1)C2c1ccc(Br)cc1 (some centres undefined),-5,nt,nt,nt,nt,
CNc1ccc2nc3ccccc3[n+](C)c2c1,12,-3,6.0*,-3,3,
CC(=O)OC(C)(C)/C=C/C(=O)[C@](C)(O)C1[C@H](O)C[C@@]2(C)C3CC=C4C(C[C@H](O)C(=O)C4(C)C)[C@]3(C)C(=O)C[C@]12C (some centres undefined),nt,nt,0,6,-6,
NC(=O)c1cn(C2OC(CO)C(O)C2O)c2ncnc(N)c12 (centres undefined),53*,-6,0,10,-10,
O=c1c2ccccc2[se]n1-c1ccccc1,-4,-5,4.0*,-2,2,Yeast cmpd fluor=96;Mdr1 pump inh=1;Cdr2 pump inh=107;CaCdr1 efflux inh=0
CC(=O)N1C[C@@H]2N[C@H](C1)C2c1ccccc1 (some centres undefined),-6,nt,nt,nt,nt,
COC(=O)C1=C(C)NC(=S)NC1c1ccc(N(CCCl)CCCl)cc1Cl (centres undefined),5,-10,nt,-85,85*,
C[C@@H]1CN([C@@H](C)CO)C(=O)c2c(c3ccccc3n2C)-c2ccccc2CO[C@H]1CN(C)C(=O)Oc1ccccc1,-2,nt,nt,nt,nt,
CCC(C)N1C(=O)/C(=C\c2ccc(N3CCCCCC3)cc2)C(=O)NC1=S (centres undefined),-9,-5,0,2,-2,
N=C1c2ccccc2CN1NC(=O)C1CC1,nt,-7,0,66*,-66,
CS(=O)(=O)N1C[C@@H]2C(c3ccc(Br)cc3)[C@H](C1)N2CC1CC1 (some centres undefined),3,nt,nt,nt,nt,
C/C=C/c1ccc(C2[C@@H]3CN(C(=O)c4cnccn4)C[C@H]2N3)cc1 (some centres undefined),4,nt,nt,nt,nt,
C=CCN1[C@@H]2CN(C(C)=O)C[C@H]1C2c1ccccc1 (some centres undefined),-2,nt,nt,nt,nt,
CN(C)CC(C(=O)Cc1ccccc1)c1ccccc1 (centres undefined),32*,-10,nt,16,-16,
NC1(C(=O)O)CCCc2ccc(N(CCCl)CCCl)cc21 (centres undefined),12,-10,nt,9,-9,
CN1/C(=C\C=C\C2=[N+](C)c3ccc4ccccc4c3C2(C)C)C(C)(C)c2ccccc21,nt,nt,106*,nt,nt,
SMILES,FN deposition inh,CaV13 ICDI inh,Efflux pump inh,SR-BI uptake up,SR-BI HDL uptake,others
CCN1/C(=C/C=C/C2=[N+](CC)c3ccccc3C2(C)C)C(C)(C)c2ccccc21,-61,-1,nt,nt,nt,
C[C@@H]([C@@H](O)c1ccccc1)N(C)C(=O)Cc1ccccc1,-3,-9,0,22,-22,
O=C([C@H]1N[C@H]2c3cccc(=O)n3C[C@H]2[C@@H]1CO)N1CCCCC1,4,nt,nt,nt,nt,
CN1C2CN(CC(F)(F)F)CC1C2c1ccc(Br)cc1 (centres undefined),-19,nt,nt,nt,nt,
C[C@H]1CN([C@@H](C)CO)C(=O)c2c(c3ccccc3n2C)-c2ccccc2CO[C@H]1CN(C)C(=O)Oc1ccccc1,-5,nt,nt,nt,nt,
C=CCN1[C@@H]2CN(C(=O)NC(C)C)C[C@H]1C2c1ccccc1 (some centres undefined),-5,nt,nt,nt,nt,
CC(C)NC(=O)N1C[C@@H]2C(c3ccc(Br)cc3)[C@H](C1)N2CC1CC1 (some centres undefined),-5,nt,nt,nt,nt,
CCOc1ccc(N2C(=O)/C(=C/c3ccc(C)o3)C(=O)NC2=S)cc1,-3,-5,0.9*,6,-6,Yeast cmpd fluor=100;Mdr1 pump inh=0;Cdr2 pump inh=89;CaCdr1 efflux inh=0
O=c1c2ccccc2nc(-c2ccccc2)n1-c1ccccc1,-5,-2,0,7,-7,
CCC(C)N1C(=O)/C(=C\c2cc3c4c(c2)CCCN4CCC3)C(=O)NC1=S (centres undefined),-12,-3,0.7*,-9,9,Yeast cmpd fluor=118;Mdr1 pump inh=0;Cdr2 pump inh=114;CaCdr1 efflux inh=0
CCN(CC)c1ccc(N=Cc2c(O)n(-c3cc(OC)ccc3OC)c(=O)[nH]c2=O)cc1,nt,nt,0,-91,91*,
CC(=O)N1C2CN(C)CC1C2c1ccc(Br)cc1 (centres undefined),-3,nt,nt,nt,nt,
Clc1ccc(C(c2ccc(Cl)cc2)n2cc[n+](CC(OCc3ccc(Cl)cc3Cl)c3ccc(Cl)cc3Cl)c2)cc1 (centres undefined),-1,-4,90*,2,-2,Yeast cmpd fluor=94;Mdr1 pump inh=0;Cdr2 pump inh=+;CaCdr1 efflux inh=0
CC(C)(O)/C=C/C(=O)C(C)(O)C1C(O)CC2(C)C3CC=C4C(C=C(O)C(=O)C4(C)C)C3(C)C(=O)CC12C (centres undefined),46*,-6,nt,10,-10,
Cc1cc(/C=C2\C(=O)NC(=O)N(c3ccc(Cl)cc3)C2=O)c(C)n1-c1sc2c(c1C#N)CCCC2,nt,-63,0.8*,6,-6,Yeast cmpd fluor=108;Mdr1 pump inh=0;Cdr2 pump inh=104;CaCdr1 efflux inh=0

# High-throughput results (PubChem)
